Results reported in ChEMBL document CHEMBL5055640, “Discovery of Novel Acetamide-Based Heme Oxygenase-1 Inhibitors with Potent In Vitro Antiproliferative Activity” (J Med Chem, 2021).
Activity calls are given as the source filed them. No cut-off for these calls is given here.

Columns and labels:
[1] = organism: Rattus norvegicus; test: Selectivity index, ratio of IC50 for inhibition of Sprague-Dawley rat brain microsome HO-2 to IC50 for inhibition of Sprague-Dawley rat spleen microsome HO-1
[2] = system: A549; test: Antiproliferative activity against human A549 cells assessed as reduction in cell viability at 10 uM incubated for 48 hrs by MTT assay; format: functional, cell-based
Outline: (§1)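 Cells grown in DMEM with 10% heat-inactivated FBS and penicillin/streptomycin at 37 °C, 5% CO2, seeded at 7 × 10^3 cells/well. After 24 h, treated 48 h at 1, 10 or 50 μM. MTT 0.5 mg/mL added for 4 h at 37 °C, formazan dissolved in DMSO, A570 read. Eight replicate wells per group, at least three independent experiments, % of control, mean ± SEM.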

[3] = system: A549; test: Antiproliferative activity against human A549 cells assessed as reduction in cell viability at 1 uM incubated for 48 hrs by MTT assay; format: functional, cell-based; outline: as §1
[4] = system: A 172; test: Antiproliferative activity against human A172 cells assessed as reduction in cell viability at 50 uM incubated for 48 hrs by MTT assay; format: functional, cell-based; outline: as §1
[5] = system: A 172; test: Antiproliferative activity against human A172 cells assessed as reduction in cell viability at 10 uM incubated for 48 hrs by MTT assay; format: functional, cell-based; outline: as §1
[6] = system: A 172; test: Antiproliferative activity against human A172 cells assessed as reduction in cell viability at 1 uM incubated for 48 hrs by MTT assay; format: functional, cell-based; outline: as §1
[7] = system: U-87 MG; test: Antiproliferative activity against human U-87MG cells assessed as reduction in cell viability at 50 uM incubated for 48 hrs by MTT assay relative to control; format: functional, U-87MG ATCC; conditions: for inhibition: U-87MG ATCC; outline: as §1
[8] = system: U-87 MG; test: Antiproliferative activity against human U-87MG cells assessed as reduction in cell viability at 10 uM incubated for 48 hrs by MTT assay relative to control; format: functional, U-87MG ATCC; outline: as §1
[9] = system: U-87 MG; test: Antiproliferative activity against human U-87MG cells assessed as reduction in cell viability at 1 uM incubated for 48 hrs by MTT assay relative to control; format: functional, U-87MG ATCC; outline: as §1
[10] = system: DU-145; test: Antiproliferative activity against human DU145 cells assessed as reduction in cell viability at 10 uM incubated for 48 hrs by MTT assay; format: functional, cell-based; outline: as §1
[11] = system: DU-145; test: Antiproliferative activity against human DU145 cells assessed as reduction in cell viability at 50 uM incubated for 48 hrs by MTT assay; format: functional, cell-based; outline: as §1
[12] = system: DU-145; test: Antiproliferative activity against human DU145 cells assessed as reduction in cell viability at 1 uM incubated for 48 hrs by MTT assay; format: functional, cell-based; outline: as §1
[13] = system: A549; test: Antiproliferative activity against human A549 cells assessed as reduction in cell viability at 50 uM incubated for 48 hrs by MTT assay; format: functional, cell-based; outline: as §1
[14] = target: T1, Heme oxygenase 2 (Rattus norvegicus, UniProt P23711); test: Inhibition of Sprague-Dawley rat brain microsome HO-2 assessed as bilirubin formation incubated for 60 mins by double-beam spectrophotometry; format: microsomes
T1 sequence (P23711 whole entry): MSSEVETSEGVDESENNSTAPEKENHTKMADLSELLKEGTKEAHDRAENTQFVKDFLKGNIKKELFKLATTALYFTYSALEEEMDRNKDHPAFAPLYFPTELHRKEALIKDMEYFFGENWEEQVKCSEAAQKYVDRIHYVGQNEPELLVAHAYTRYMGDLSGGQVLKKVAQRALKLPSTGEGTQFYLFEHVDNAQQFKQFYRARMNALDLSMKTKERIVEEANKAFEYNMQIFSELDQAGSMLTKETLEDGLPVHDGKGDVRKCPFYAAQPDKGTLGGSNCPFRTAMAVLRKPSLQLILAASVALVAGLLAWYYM

[15] = target: T2, Heme oxygenase 1 (Rattus norvegicus, UniProt P06762); test: Inhibition of Sprague-Dawley rat spleen microsome HO-1 assessed as bilirubin formation incubated for 60 mins by double-beam spectrophotometry; format: microsomes
T2 sequence (P06762 whole entry): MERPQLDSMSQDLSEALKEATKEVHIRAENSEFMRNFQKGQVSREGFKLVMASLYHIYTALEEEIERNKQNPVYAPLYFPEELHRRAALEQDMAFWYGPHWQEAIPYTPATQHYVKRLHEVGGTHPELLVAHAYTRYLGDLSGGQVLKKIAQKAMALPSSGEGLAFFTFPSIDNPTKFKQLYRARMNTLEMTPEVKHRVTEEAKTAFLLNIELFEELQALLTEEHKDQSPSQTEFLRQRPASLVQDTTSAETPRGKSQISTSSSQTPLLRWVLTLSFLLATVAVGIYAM

[16] = system: DU-145; test: Reduction in HO-1 expression in human DU-145 cells at 10 uM incubated for 48 hrs by Western blot analysis; format: functional, cell-based
Outline: (§2)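 Cells treated 48 h at 10 μM. Lysed in Tris/EDTA/EGTA/sucrose buffer with protease and phosphatase inhibitors, sonicated, spun. 30 μg protein resolved on 4–15% Bis-Tris gel, transferred to PVDF, probed for HO-1. Band density normalized to actin and given as fold change; three independent experiments, mean ± SEM.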

[17] = system: U-87 MG; test: Antiinvasive activity against human U-87 MG cells assessed as reduction in cell motility measured after 48 hrs by wound healing assay; format: functional, cell-based; conditions: U-87MG ATCC
Outline: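 Confluent U87MG monolayers (5 × 10^4 cells/well) scratched with a pipette tip, then cultured in 1% serum medium with or without 10 μM compound. Cells advancing into the wound counted at 24 and 48 h in three random high-power fields per well, duplicate wells, and expressed as % of control. Mean ± SEM.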

[18] = system: U-87MG ATCC; test: Reduction in HO-1 expression in human U-87MG cells at 10 uM incubated for 48 hrs by Western blot analysis; format: functional, cell-based; outline: as §2
[19] = target: T3, Heme oxygenase 1 (Homo sapiens) (UniProt P09601); test: Inhibition of human HO-1 activity in human U-87MG cells assessed as reduction in immunoreactivity in cytoplasm at 10 uM incubated for 48 hrs […]; format: cell-based
T3 sequence (whole entry): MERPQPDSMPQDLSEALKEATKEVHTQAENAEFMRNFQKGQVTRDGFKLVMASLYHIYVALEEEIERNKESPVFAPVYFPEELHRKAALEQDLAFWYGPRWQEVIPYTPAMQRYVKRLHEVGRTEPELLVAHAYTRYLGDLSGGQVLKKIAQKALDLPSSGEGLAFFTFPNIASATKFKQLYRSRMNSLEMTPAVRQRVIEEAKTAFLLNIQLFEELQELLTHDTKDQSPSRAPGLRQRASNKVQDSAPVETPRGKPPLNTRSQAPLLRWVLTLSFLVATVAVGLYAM
Outline: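 U87MG cells on coverslips treated 48 h at 10 μM or left untreated. Fixed in 4% paraformaldehyde, permeabilized with 0.2% Triton X-100, blocked with 0.1% BSA, probed with rabbit anti-HO-1 then Alexa Fluor 488 anti-rabbit. Nuclei counterstained with DAPI; random fields imaged by fluorescence microscopy.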

[20] = system: U-87MG ATCC; test: Reduction in VEGF intracellular expression in human U-87 MG cells by Western blot analysis; format: functional, cell-based
Outline: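 U87MG cells treated 48 h with vehicle or 10 μM compound. Lysates (30 μg protein) resolved on 4–15% Bis-Tris gel and immunoblotted with goat polyclonal anti-VEGF; β-tubulin and β-actin antibodies also used.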

[21] = system: U-87MG ATCC; test: Reduction in VEGF release in human U-87 MG cells by ELISA; format: functional, cell-based
Outline: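 Confluent U87MG cells in 1% FBS medium treated 48 h with 10 μM compound or vehicle. VEGF-A in the conditioned medium measured by sandwich ELISA: capture antibody, biotinylated anti-human VEGF, HRP-streptavidin, TMB substrate, absorbance at 450 nm.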

[22] = system: H5V; test: Antiangiogenesis activity in mouse H5V cells assessed as decrease in tube like structure formation using culture medium derived from human U-87 MG cells treated at 10 uM for 48 hrs; format: functional, cell-based
Outline: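 Conditioned medium: subconfluent U87MG cells held 48 h at 37 °C in 1% FBS medium with 10 μM compound or vehicle, then spun and frozen. Overnight-starved H5V endothelial cells seeded on reduced-growth-factor basement membrane matrix and cultured 48 h at 37 °C in the conditioned medium. Tubes counted in three random fields and expressed as % of control.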

[23] = target: T3, Heme oxygenase 1 (Homo sapiens); test: Inhibition of human HO-1 activity in human U-87MG cells assessed as bilirubin formation at 10 uM

Which Selectivity Index [1] does the source give for `O=C(Cn1ccnc1)NC(c1ccccc1)c1ccccc1` here?
Its Selectivity Index is 0.5.

Which results are given for `CN(C(=O)Cn1ccnc1)C(c1ccccc1)c1cccc(Br)c1` (configuration not stated)?
inhibition [2]: inactive; inhibition [3]: inactive; inhibition [4]: inactive; inhibition [5]: inactive; inhibition [6]: inactive; inhibition at 50 µM [7]: > 30%; inhibition at 10 µM [8]: > 30%; inhibition at 1 µM [9]: > 30%

`CN(C(=O)Cn1ccnc1)C(c1ccccc1)c1ccc(OCc2ccc(Br)cc2)cc1` (configuration not stated) was tested. Which inhibition [10] did it give?
Its inhibition is “Active”.

What about the inhibition [11] of the same compound?
The inhibition was “Active”.

And the inhibition [12]?
Its inhibition is “Active”.

And the inhibition [13]?
The inhibition was “Active”.

What about the inhibition [2] of the same compound?
The inhibition was “inactive”.

And the inhibition [3]?
The inhibition was “inactive”.

What about the inhibition [4] of the same compound?
Its inhibition is “Active”.

What about the inhibition [5] of the same compound?
The inhibition was “Active”.

What about the inhibition [7] of the same compound?
The inhibition was “Active”.

And the inhibition at 10 µM [8]?
Its inhibition at 10 µM is 20%.

What about the inhibition at 1 µM [9] of the same compound?
Its inhibition at 1 µM is 20%.

How did the inhibition [10] turn out when `CN(C(=O)Cn1ccnc1)C(c1ccccc1)c1ccc(OCc2ccccc2)cc1` (configuration not stated) was run?
The inhibition was “Active”.

What about the inhibition [11] of the same compound?
The inhibition was “Active”.

And the inhibition [12]?
The inhibition was “Active”.

What about the inhibition [13] of the same compound?
The inhibition was “Active”.

What about the inhibition [2] of the same compound?
Its inhibition is “inactive”.

What about the inhibition [3] of the same compound?
Its inhibition is “inactive”.

And the inhibition [4]?
The inhibition was “Active”.

And the inhibition [5]?
The inhibition was “Active”.

And the inhibition [6]?
The inhibition was “Active”.

What about the inhibition [7] of the same compound?
The inhibition was “Active”.

What about the inhibition at 10 µM [8] of the same compound?
The inhibition at 10 µM was 20%.

And the inhibition at 1 µM [9]?
The inhibition at 1 µM was 20%.

`FC(F)(F)c1ccc(SC[C@@H]2CO[C@](CCc3ccc(Cl)cc3)(Cn3ccnc3)O2)nc1` was tested. Which IC50 [14] did it give?
Its IC50 is 16 µM.

What about the IC50 [15] of the same compound?
Its IC50 is 2.1 µM.

How did the IC50 [15] turn out when `CN(C(=O)Cn1ccnc1)c1ccccc1` was run?
The IC50 was 2500 µM.

Which results are given for `CN(C(=O)Cn1ccnc1)C(c1ccccc1)c1ccc(I)cc1` (configuration not stated)?
inhibition [11]: Active; inhibition [13]: Active; inhibition [2]: inactive; inhibition [3]: inactive; inhibition [4]: Active; inhibition [5]: Active; inhibition [7]: Active; inhibition at 10 µM [8]: > 30%; inhibition at 1 µM [9]: > 30%; Activity [16]: Active

Which results are given for `CN(C(=O)Cn1ccnc1)C(c1ccccc1)C1CCCC1` (configuration not stated)?
inhibition [4]: Active; inhibition [5]: Active; inhibition [6]: Active

Which results are given for `CN(C(=O)Cn1ccnc1)C(c1ccccc1)c1ccccc1`?
inhibition [2]: inactive; inhibition [3]: inactive; inhibition [4]: Active; inhibition [5]: Active; inhibition [6]: Active; Activity [16]: Active

`CN(C(=O)Cn1ccnc1)C(c1ccccc1)C1CCCCC1` (configuration not stated) was tested. Which inhibition [4] did it give?
Its inhibition is “Active”.

What about the inhibition [5] of the same compound?
Its inhibition is “Active”.

And the inhibition [6]?
The inhibition was “Active”.

How did the inhibition [2] turn out when `CN(C(=O)Cn1ccnc1)C(c1ccccc1)c1ccc(Cl)cc1` (configuration not stated) was run?
Its inhibition is “inactive”.

What about the inhibition [3] of the same compound?
Its inhibition is “inactive”.

And the inhibition [4]?
Its inhibition is “Active”.

And the inhibition [5]?
Its inhibition is “Active”.

And the inhibition [6]?
The inhibition was “Active”.

And the inhibition at 50 µM [7]?
The inhibition at 50 µM was > 60%.

And the inhibition at 10 µM [8]?
The inhibition at 10 µM was > 60%.

And the inhibition at 1 µM [9]?
Its inhibition at 1 µM is > 60%.

What about the Activity [17] of the same compound?
The Activity was “Active”.

And the Activity [18]?
Its Activity is “Active”.

And the inhibition [19]?
The inhibition was “Active”.

What about the Activity [20] of the same compound?
The Activity was “Active”.

And the Activity [21]?
Its Activity is “Active”.

And the Activity [22]?
The Activity was “Active”.

What about the inhibition [23] of the same compound?
The inhibition was “Active”.
